According to paper PMC5692558 (Proceedings of the National Academy of Sciences of the …, 2017):
Numbering of substitutions follows the chain as printed. Names may count otherwise. “Also recorded” adds a separate entry of the source.

Assays:
STAC3 W284S = test: ITC, II–III loop with STAC3 W284S; format: binding, human; settings: 25 °C, pH 7.4, NAM mutant W284S
human CaV1.2 = test: CaV1.2 inactivation; format: cell-based; settings: Xenopus oocytes, two-electrode voltage clamp, Ba^2+ or Ca^2+ solution
Procedure, shortened: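 Human CaV1.2 α1c (splice variant a1c77) cRNA (8.2–10.9 ng) was co-injected with rabbit β1 (11.7–15.5 ng), with optional rabbit α2δ (11.7 ng) and human STAC3 isoform a (9.8–13.0 ng). Oocytes were held at 18 °C in OR3 (pH 7.6) and recorded 3–4 d later. BAPTA was pre-injected; perfusate was 40 mM Ba2+ or Ca2+, pH 7.4. P/4 leak subtraction; two-tailed unpaired t test.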

[1] = biological target: T1, STAC2 tandem SH3 domains with Gln-306 mutated to Leu (human, UniProt Q6ZMT1 296-411, Gln-306 to Leu); test: ITC
T1 sequence (looked up): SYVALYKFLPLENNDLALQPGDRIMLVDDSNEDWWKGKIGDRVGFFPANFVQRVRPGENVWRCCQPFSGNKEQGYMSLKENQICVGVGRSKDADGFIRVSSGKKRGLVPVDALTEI

[2] = biological target: T2, STAC3 tandem SH3 domains (residues 245–364) (human, UniProt Q96MF2-1 245-364); test: ITC
T2 sequence (looked up): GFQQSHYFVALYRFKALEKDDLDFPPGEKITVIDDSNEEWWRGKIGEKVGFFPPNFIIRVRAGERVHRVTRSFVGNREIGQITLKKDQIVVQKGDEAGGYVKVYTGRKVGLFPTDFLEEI

stac^−/− myotubes = settings: ref [16], cited from earlier work
[3] = test system: skeletal muscle CaV1.1 complex; settings: STAC3 W284S; ref [18]; listed as NAM mutation; cited from earlier work
CaV1.2 = settings: ref [15]; cited from earlier work
[4] = biological target: T3, STAC2 tandem SH3 domains (residues 296–411) (human, UniProt Q6ZMT1 296-411); test: ITC
T3 sequence (looked up): T1 sequence (looked up) with L11Q

[5] = biological target: T4, STAC1 tandem SH3 domains (residues 288–402) (human, UniProt Q99469 288-402); test: ITC
T4 sequence (looked up): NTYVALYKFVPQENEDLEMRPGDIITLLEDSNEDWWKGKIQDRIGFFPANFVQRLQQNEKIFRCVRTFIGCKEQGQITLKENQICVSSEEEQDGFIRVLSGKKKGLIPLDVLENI

CaV1.1 728–775: fragment 728–775 of the CaV1.1 II–III loop (core II–III loop) (NVNEVKDPYPSADFPGDDEEDEPEIPLSPRPRPLAELQLKEKAVPIPE; left off: His6, end not stated, cleaved | maltose-binding protein, end not stated, cleaved)
interaction detected by ITC (STAC3 W284S): no longer able to detect an interaction | interaction detected by ITC (STAC3 W284S; listed as II–III loop peptide): decreases the affinity to levels below detection

IPRAAA: mutation at the binding interface tested for CaV1.2 inactivation (NVNEVKDPYPSADFPGDDEEDEPEAALSPAPRPLAELQLKEKAVPIPE; left off: His6, end not stated, cleaved | maltose-binding protein, end not stated, cleaved)
effect on slowing of CaV1.2 inactivation induced by STAC3 (human CaV1.2): neither mutations at the binding interface (W284S or IPRAAA) nor an outright deletion of both SH3 domains affected the slowing of inactivation

B1: deletion of both SH3 domains: truncated STAC3 missing both SH3 domain (1–244) (protein, UniProt Q96MF2 1-244, looked up, fragment)
chain: MTEKEVLESPKPSFPAETRQSGLQRLKQLLRKGSTGTKEMELPPEPQANGEAVGAGGGPIYYIYEEEEEEEEEEEEPPPEPPKLVNDKPHKFKDHFFKKPKFCDVCARMIVLNNKFGLRCKNCKTNIHEHCQSYVEMQRCFGKIPPGFHRAYSSPLYSNQQYACVKDLSAANRNDPVFETLRTGVIMANKERKKGQADKKNPVAAMMEEEPESARPEEGKPQDGNPEGDKKAEKKTPDDKHKQP
effect on slowing of CaV1.2 inactivation induced by STAC3 (human CaV1.2): neither mutations at the binding interface (W284S or IPRAAA) nor an outright deletion of both SH3 domains affected the slowing of inactivation; also recorded: still resulted in slower inactivation

EDEPEIPLSPRPRP (peptide, UniProt Q13698 747-760, looked up) [CaV1.1 747–760 (minimal peptide)]
fold lower affinity than wild type [1]: ~2 fold | Kd [2]: 10.6 µM

B2: W284S: STAC3 disease mutation linked to Native American myopathy (protein)
chain: MTEKEVLESPKPSFPAETRQSGLQRLKQLLRKGSTGTKEMELPPEPQANGEAVGAGGGPIYYIYEEEEEEEEEEEEPPPEPPKLVNDKPHKFKDHFFKKPKFCDVCARMIVLNNKFGLRCKNCKTNIHEHCQSYVEMQRCFGKIPPGFHRAYSSPLYSNQQYACVKDLSAANRNDPVFETLRTGVIMANKERKKGQADKKNPVAAMMEEEPESARPEEGKPQDGNPEGDKKAEKKTPDDKHKQPGFQQSHYFVALYRFKALEKDDLDFPPGEKITVIDDSNEESWRGKIGEKVGFFPPNFIIRVRAGERVHRVTRSFVGNREIGQITLKKDQIVVQKGDEAGGYVKVYTGRKVGLFPTDFLEEI
modifications: left off: His6, end not stated, cleaved | maltose-binding protein, end not stated, cleaved
effect on slowing of CaV1.2 inactivation induced by STAC3 (human CaV1.2): neither mutations at the binding interface (W284S or IPRAAA) nor an outright deletion of both SH3 domains affected the slowing of inactivation | effect on EC coupling (stac^−/− myotubes; STAC3 W284S (NAM mutation)): diminished EC coupling; also recorded: large reduction in EC coupling | effect on depolarization-induced calcium release (stac^−/− myotubes; reconstituted stac^−/− myotubes, [17]): drastic reduction in depolarization-induced calcium release | recruitment of STAC3 into the skeletal muscle CaV1.1 complex / interaction with CaV1.1 [3]: did not appear to abolish the interaction between CaV1.1 and STAC3

B3: STAC3: human STAC3 isoform a (NP_659501.1) (protein)
chain: T2 sequence (looked up)
modifications: left off: His6, end not stated, cleaved | maltose-binding protein, end not stated, cleaved
effect on inactivation of CaV1.2 (CaV1.2): dramatic reduction in the speed of inactivation

NVNEVKDPYPSADFPGDDEEDEPEIPLSPRPRPLAELQLKEKAVPIPE (domain or fragment, human, UniProt Q13698 728-775, looked up) [CaV1.1 728–775 (core II–III loop)]
Kd [4]: 1.85 µM | fold higher affinity than STAC2 [5]: ~2.4 fold | fold higher affinity than STAC2 [2]: ~2.2 fold
